Consider six molecules from PubChem BioAssay AID463078 (The Scripps Research Institute Molecular Screening Center, 2010).

Activity calls are given as the source filed them.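 The calls were made as follows: active = fold change below the hit cutoff of 0.7; inactive = the rest.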

Sequence of Nuclear receptor ROR-alpha (Homo sapiens) (P35398 whole entry, looked up, the tested form may be a part): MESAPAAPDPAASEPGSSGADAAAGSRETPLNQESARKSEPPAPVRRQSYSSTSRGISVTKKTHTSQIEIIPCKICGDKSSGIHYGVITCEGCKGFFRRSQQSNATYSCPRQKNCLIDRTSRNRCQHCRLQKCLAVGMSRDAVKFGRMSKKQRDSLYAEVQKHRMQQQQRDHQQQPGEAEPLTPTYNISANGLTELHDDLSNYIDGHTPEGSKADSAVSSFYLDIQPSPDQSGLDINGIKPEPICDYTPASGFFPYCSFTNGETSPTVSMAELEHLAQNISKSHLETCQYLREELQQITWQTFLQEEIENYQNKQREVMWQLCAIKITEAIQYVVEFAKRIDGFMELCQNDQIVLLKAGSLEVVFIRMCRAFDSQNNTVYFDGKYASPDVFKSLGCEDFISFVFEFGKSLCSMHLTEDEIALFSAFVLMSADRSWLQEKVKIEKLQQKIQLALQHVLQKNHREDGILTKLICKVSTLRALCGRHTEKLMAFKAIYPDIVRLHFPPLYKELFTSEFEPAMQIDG

This assay addresses Nuclear receptor ROR-alpha (Homo sapiens) (UniProt P35398). Nature of the assay: inhibitors of RORa reporter activity, late-stage follow-up, RORA inverse agonist project, cell-based, luminescence, assay provider (AID 463078). The settings on record: HEK293T GAL4-RORa LBD luciferase reporter, 20 h; at 10 µM; active compounds read low. The essentials: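 Assay system: HEK293T cells with GAL4-RORα LBD and UAS-luciferase; Compound: single nominal 10 µM dose per test compound; Timing: 20 h compound exposure; Measured by: luminescence; Read-out: mean fold change relative to DMSO vehicle; Controls: DMSO vehicle wells; Repeats: six replicates.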
Take `O=S(=O)(Nc1ccc(C(O)(C(F)(F)F)C(F)(F)F)cc1)c1cccs1`: the fold change is 0.63. Then `O=C(Nc1ccc(C(O)(C(F)(F)F)C(F)(F)F)cc1)c1c(F)cccc1F`, with 0.944 (inactive). Then `O=C(Nc1ccc(C(O)(C(F)(F)F)C(F)(F)F)cc1)c1ccc(F)cc1Cl`, with 1.1 (inactive). As to `O=C(Nc1ccc(C(O)(C(F)(F)F)C(F)(F)F)cc1)c1ccc(Cl)cc1`, the fold change is 1.23 (inactive). Then `O=C(Nc1ccc(C(O)(C(F)(F)F)C(F)(F)F)cc1)c1ccccc1C(F)(F)F`, with 0.806 (inactive); and `O=C(Nc1ccc(C(O)(C(F)(F)F)C(F)(F)F)cc1)c1ccc(F)cc1F`, with 1.71 (inactive).
